Here are results for 17 compounds from ChEMBL document CHEMBL5113474, “Triazole-substituted phenylboronic acids as tunable lead inhibitors of KPC-2 antibiotic resistance” (Eur J Med Chem, 2022).

In data set [1] the test system is Escherichia coli. In kind it is functional, BL21 (DE3). The note with it: time 16-18 hrs.
The test system of a further data set is Bacteria. Nature of the data set: Inhibition of bacterial beta-lactamase KPC-2 expressed in Escherichia coli BL21 (DE3) using nitrocefin as substrate at 1 uM by spectrophotometric analysis relative to control. The gist of the method: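 Purified recombinant KPC-2 tested against the chromogenic β-lactam nitrocefin at 1 µM inhibitor. Hydrolysis was followed as the rise in absorbance at 482 nm (ε482 = 17,400 M-1 cm-1). Activity is expressed as percent inhibition relative to an uninhibited control.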

Data set [2] can be described thus: Inhibition of bacterial beta-lactamase KPC-2 expressed in Escherichia coli BL21 (DE3) using nitrocefin as substrate assessed as inhibition constant by Cheng-Prusoff equation analysis. More on the design: species or system Bacteria.
Data set [3] concerns Escherichia coli. The experiment in a line: Antibacterial activity against Escherichia coli NCTC10418. In kind it is functional.
Data set [4] deals with Escherichia coli. The experiment in a line: microbe, parasite or virus in culture. The class given is functional. The note with it: BL21 (DE3), dose 50 µg/ml, time 16-20 hrs.
In data set [5] the test system is Escherichia coli. The experiment in a line: microbe, parasite or virus in culture. In kind it is functional. The note with it: BL21 (DE3), dose 5 µg/ml, time 16-20 hrs.
Data set [6] has as its system Escherichia coli. Nature of the data set: microbe, parasite or virus in culture. The class given is functional. Particulars: BL21 (DE3), dose 5 µg/ml, time 16-20 hrs. The source holds these as a separate data set.
In data set [7] the test system is Escherichia coli. Nature of the data set: Potentiation of cefotaxime induced antibacterial activity against Escherichia coli expressing CMY-4/TEM-1 assessed as cefotaxime MIC at 5 ug/ml incubated for 16 to 20 hrs by microdilution method. In kind it is functional. The note with it: dose 5 µg/ml, time 16-20 hrs. The gist of the method: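 Cefotaxime MIC re-measured with the boronic acid inhibitor held at a fixed 5 μg/mL, lowered from an earlier 50 μg/ml fixed-dose combination; MICs interpreted against CLSI susceptibility categories.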

A short description of data set [8]: physchem. The note with it: 0.1 M phosphate buffer, pH 4.3.
Data set [9] can be described thus: Inhibition of class C […]beta-lactamase AmpC (unknown origin). More on the design: species or system Bacteria.
Data set [10] in a line: Inhibition of beta-lactamase TEM-1 (unknown origin). More on the design: species or system Bacteria.
Data set [11] is described as follows: Inhibition of Metallo-beta-lactamase VIM-1 (unknown origin). Also on record: species or system Bacteria.
The nature of data set [12]: Inhibition of beta-lactamase OXA (unknown origin). Also on record: species or system Bacteria.
The subject of another data set is Klebsiella pneumoniae. Nature of the data set: Antibacterial activity against Klebsiella pneumoniae harboring OXA-48 assessed as bacterial growth inhibition incubated for 16 to 20 hrs by microdilution method. The class given is functional. The note with it: time 16-20 hrs. Background: Broth dilution looks for growth in wells or tubes with falling amounts of substance.

Data set [13] deals with Escherichia coli. Nature of the data set: microbe, parasite or virus in culture. The class given is functional. The note with it: BL21 (DE3), dose 50 µg/ml, time 16-20 hrs. This is another data set of the same source.
A short description of data set [14]: Cytotoxicity against HEK293 cells assessed as cell viability at 5 to 50 ug/ml incubated for 24 hrs by MTT assay relative to control. Particulars: human, at 5 to 50 µg/mL.
Data set [15] can be described thus: Cytotoxicity against HEK293 cells assessed as cell viability at 5 to 50 ug/ml incubated for 24 hrs in presence of cefotaxime by MTT assay relative to control. The note with it: human, at 5 to 50 µg/mL. Background: Tetrazolium assays rely on reduction of a dye to a coloured formazan, in cell work by metabolically active cells.
Data set [16] is described as follows: Inhibition of beta-lactamase KPC-2 (unknown origin). More on the design: species or system Bacteria.
Data set [17] is described as follows: Inhibition of beta-lactamase SHV-12 (unknown origin). More on the design: species or system Bacteria.
Data set [18] can be described thus: Inhibition of beta-lactamase PDC-3 (unknown origin). More on the design: species or system Bacteria.
The nature of data set [19]: Inhibition of beta-lactamase P99 (unknown origin). More on the design: species or system Bacteria.
The subject of data set [20] is Escherichia coli. Nature of the data set: Antibacterial activity against Escherichia coli expressing CMY-4/TEM-1 assessed as bacterial growth inhibition at 0.06 to 64 ug/ml incubated for 16 to 20 hrs by microdilution method. Particulars: dose 0.06-64 µg/ml, time lower […], time upper 20.0 hrs. In kind it is functional, organism-based.
For the next data set, the system named is Proteus mirabilis. Nature of the data set: Antibacterial activity against Proteus mirabilis producing CTX-M-14/CMY-2 assessed as bacterial growth inhibition incubated for 16 to 20 hrs by microdilution method. The class given is functional. Particulars: time 16-20 hrs.
A short description of data set [21]: Solubility of the compound at 0.1 mM in 0.1 M phosphate buffer. The note with it: 100 µM. In kind it is physicochemical.
Data set [22] is described as follows: physchem. Particulars: 0.1 M phosphate buffer.
Data set [23] in a line: Inhibition of beta-lactamase CTX-M (unknown origin). Also on record: species or system Bacteria.

Each structure is given as a SMILES string. Values after ≈ are worked out from the molar mass of the structure shown. Active and inactive are the calls of the source. The rule behind the calls is not given here. Bounds are passed on as bounds.

One may read the inhibition as how much of the control response was suppressed. For orientation: Ki means the equilibrium dissociation constant of an inhibitor or competing ligand from its target. What is called pKa is the negative logarithm of the acid dissociation constant. Low values mean a stronger acid or weaker base, high ones a weaker acid or stronger base. For `[N-]=[N+]=Nc1cccc(B(O)O)c1`, the “inhibition zone (IZ)” value in the data set with Escherichia coli [1] is 31.3 mm. In the data set with Bacteria, this compound came in with an inhibition of 34%. Also, the Ki in data set [2] was 450 nM. The MIC was > 64 µg/mL with Escherichia coli [3]; ≤ 0.06 µg/mL against Escherichia coli [4]; ≤ 0.06 µg/mL in the data set with Escherichia coli [5]; 0.25 µg/mL (≈ 1.53 µM) against Escherichia coli [6]; 1 µg/mL with Escherichia coli [7]. In “physchem [8]”, the pKa at 100 µM stood at 8.27.
Broadly, the IC50 is the concentration needed to halve the response being measured. A low value points to greater potency in that assay. As to `NCc1ccc(C(=O)NC2Cc3cccc(C(=O)O)c3OB2O)cc1` (configuration not stated), the IC50 amounted to 270 nM in [9], 8.1 nM in data set [10], 61 nM in data set [11] and 2000 nM in data set [12].
Turning to `CO/N=C(\C(=O)N[C@@H]1C(=O)N2C(C(=O)O)=C(COC(C)=O)CS[C@H]12)c1csc(N)n1` [CEFOTAXIME], in the data set on Klebsiella pneumoniae, the MIC came to 2 µg/mL (≈ 4.39 µM).
Usually viability stands for a per cent measure of how many cells are alive, often set against a control. With `[N-]=[N+]=Nc1cc(B(O)O)c(F)cc1F`, the “inhibition zone (IZ)” value in the data set on Escherichia coli [1] was determined as 23.4 mm. This compound came in with an inhibition in the data set with Bacteria of 0%. In addition, in [2], the Ki was 7800 nM. The MIC is > 64 µg/mL in the data set on Escherichia coli [3]; 0.12 µg/mL (≈ 0.603 µM) in the data set on Escherichia coli [4]; 16 µg/mL (≈ 80.4 µM) in the data set on Escherichia coli [13]; ≤ 0.06 µg/mL with Escherichia coli [5]; 8 µg/mL (≈ 40.2 µM) in the data set on Escherichia coli [6]. Further, the viability at 24 h in data set [14] and in data set [15] was > 80% throughout. Also, the pKa at 100 µM in the data set “physchem [8]” came to 6.27.
`O=C(Cc1cccs1)N[C@H](B(O)O)c1cccc(C(=O)O)c1` displayed a Ki in data set [9] of 1 nM. Moreover, the results for the IC50 in data set [16] and in data set [17] were 60 nM and 40 nM, respectively.
As for `O=C(Cc1cccs1)N[C@@H](Cn1cc(-c2cccc(C(=O)O)c2)nn1)B(O)O`, the IC50 in data set [16] turned out to be 40 nM; in data set [17], 140 nM. In addition, the Ki is 8 nM in data set [18] and 14 nM in data set [19].
Take `OB(O)c1cc(-n2cc(-c3ccsc3)nn2)ccc1F`: in the data set with Escherichia coli [1], the “inhibition zone (IZ)” value was 39.8 mm. This compound gave an inhibition in the data set on Bacteria of 35%. Also, the Ki in data set [2] turned out to be 800 nM. The MIC against Escherichia coli [3] was > 64 µg/mL; against Escherichia coli [4], ≤ 0.06 µg/mL; in the data set with Escherichia coli [13], ≤ 0.06 µg/mL; in the data set on Escherichia coli [5] it was 0.12 µg/mL (≈ 0.415 µM); in the data set on Escherichia coli [6] it was 1 µg/mL (≈ 3.46 µM). This compound also gave a pKa at 100 µM in the data set “physchem [8]” of 7.61.
In the case of `O=S(=O)(NCB(O)O)c1ccc(-c2nnn[nH]2)cc1C(F)(F)F`, in data set [9], affinity was put at a Ki of 0.05 nM.
Regarding `OB(O)c1cccc(-n2cc(-c3ccsc3)nn2)c1`, in the data set with Escherichia coli [1], the “inhibition zone (IZ)” value turned out to be 29.9 mm. Further, the inhibition in the data set on Bacteria worked out at 75%. For the same compound, the Ki in data set [2] worked out at 38 nM. Also, the MIC against Escherichia coli [3] was > 64 µg/mL; in the data set on Escherichia coli [4], 0.12 µg/mL (≈ 0.443 µM); with Escherichia coli [13], 0.25 µg/mL (≈ 0.922 µM); in the data set with Escherichia coli [5], 0.25 µg/mL (≈ 0.922 µM); in the data set with Escherichia coli [6] it was 1 µg/mL (≈ 3.69 µM). Further, the viability at 24 h in [14] and in data set [15] was > 80% in each case. In “physchem [8]”, this compound returned a pKa at 100 µM of 8.31.
Regarding `OB(O)c1cc(-n2cc(-c3ccsc3)nn2)c(F)cc1F`, the “inhibition zone (IZ)” value in the data set with Escherichia coli [1] was found to be 28.8 mm. The same compound showed an inhibition with Bacteria of 21%. Further, the Ki in data set [2] turned out to be 1840 nM. In addition, the MIC in the data set with Escherichia coli [3] is > 64 µg/mL; in the data set with Escherichia coli [4], ≤ 0.06 µg/mL; against Escherichia coli [13], ≤ 0.06 µg/mL; with Escherichia coli [5] it was ≤ 0.06 µg/mL; in the data set with Escherichia coli [6], 4 µg/mL (≈ 13 µM); in the data set on Escherichia coli [7] it was 0.12 µg/mL. The viability at 24 h in data set [14] and in data set [15] was > 80% in each case. Besides, the pKa at 100 µM in “physchem [8]” was 6.27.
As for `C[C@@H](O)[C@H]1C(=O)N2C(C(=O)O)=C(S[C@@H]3CN[C@H](C(=O)N(C)C)C3)[C@H](C)[C@H]12` [MEROPENEM], the outcome in the data set with Escherichia coli [20] was Active. Besides, the MIC came to 0.25 µg/mL (≈ 0.652 µM) in the data set with Proteus mirabilis and 0.5 µg/mL (≈ 1.3 µM) in the data set with Klebsiella pneumoniae.
In the case of `[N-]=[N+]=Nc1ccc(F)c(B(O)O)c1`, the “inhibition zone (IZ)” value with Escherichia coli [1] is recorded as 25.3 mm. In the data set on Bacteria, this compound returned an inhibition of 37%. In addition, in data set [2], the Ki came to 570 nM. Besides, the MIC with Escherichia coli [3] was > 64 µg/mL; in the data set on Escherichia coli [4] it was 0.25 µg/mL (≈ 1.38 µM); against Escherichia coli [13], 0.5 µg/mL (≈ 2.76 µM); in the data set on Escherichia coli [5], 1 µg/mL (≈ 5.53 µM); with Escherichia coli [6], 1 µg/mL (≈ 5.53 µM). This compound also came in with a pKa at 100 µM in the data set “physchem [8]” of 6.87.
On to `O=C(O)c1cccc2c1OB(O)C(NC(=O)C1CCCCC1)C2` (configuration not stated), for which the IC50 in [9] turned out to be 68 nM; in data set [10], 2.6 nM; in data set [11] it was 1000 nM; in data set [12], 220 nM.
Turning to `OB(O)c1cc(-n2cc(-c3ccsc3)nn2)cc(F)c1F`, the “inhibition zone (IZ)” value in the data set on Escherichia coli [1] came to 19.8 mm. Moreover, the inhibitory constant (Ki) in [2] amounted to 5900 nM. For the same compound, the solubility result in data set [21] is listed as “Insoluble”.
Consider `OB(O)c1cc(Cn2cc(-c3ccsc3)nn2)ccc1F`, for which the “inhibition zone (IZ)” value with Escherichia coli [1] was found to be 29.9 mm. Besides, the inhibition in the data set with Bacteria came to 53%. Also, the Ki in data set [2] was determined as 240 nM. Moreover, the MIC against Escherichia coli [3] is > 64 µg/mL; against Escherichia coli [4], ≤ 0.06 µg/mL; against Escherichia coli [13], ≤ 0.06 µg/mL; against Escherichia coli [5] it was ≤ 0.06 µg/mL; against Escherichia coli [6], ≤ 0.06 µg/mL. Besides, the pKa at 100 µM in the data set “physchem [8]” was 10.
Take `O=[N+]([O-])c1ccc(F)c(B(O)O)c1`: in the data set on Escherichia coli [1], the “inhibition zone (IZ)” value turned out to be 30.5 mm. This compound also returned a pKa at 100 µM in “physchem [8]” of 6.03. This compound also yielded a pKa in “physchem [22]” of 6.
In [23], `CC(C)(O/N=C(/C(=O)NCB(O)O)c1cnc(N)s1)C(=O)O` registered a Ki of 4 nM.
